Laboratory results as given in ChEMBL document CHEMBL1124606, “Benzo- and pyrido-1,4-oxazepin-5-ones and -thiones: synthesis and structure-activity relationships of a new series of H1 antihistamines” (1989).

Key:
Felis catus [1] = assay: The compound dose required for 50% block of H1 histamine activity, when administarted intra venously in cats; type: functional
In short: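 Cats given test compound iv (0.001-20 mg/kg), with blood pressure recorded continuously. Histamine 0.5 μg/kg iv was given to induce hypotension, before and 5, 10 and 20 min after each dose. The antihistaminic dose was the one inhibiting the histamine response by >50%. Values are mean ± SD over the number of experiments per compound.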

Felis catus [2] = assay: The compound dose required to elicit marked cortical slowing and spindling, when administarted intra venously in cats; type: functional
In short: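 Cats given test compound iv (0.001-20 mg/kg), with spontaneous EEG inspected after each dose for cortical slowing, synchrony and spindle-type activity. The sedative dose was the one producing marked slowing and spindling (synchrony). Values are mean ± SD over the number of experiments per compound.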

Cavia porcellus [3] = species on record: Cavia porcellus; assay: Effective dose that protects guinea pigs against histamine induced lethality, at 1 hour pretreatment time; type: functional
In short: (§1)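 Survival at 24 h after challenge was scored as protection. Groups of 5–10 animals per treatment; ED50 was calculated by the Litchfield–Wilcoxon method or by computer probit analysis.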

Cavia porcellus [4] = assay: Histamine induced lethality, at 60-min pretreatment time when 3 mg/kg compound was administered perorally in guinea pigs; type: functional; conditions: route oral
Cavia porcellus [5] = assay: Histamine induced lethality, at 60-min pretreatment time when 0.3 mg/kg compound was administered perorally in guinea pigs; type: functional; conditions: route oral
Cavia porcellus [6] = assay: Histamine induced lethality, at 60-min pretreatment time when 1 mg/kg compound was administered perorally in guinea pigs; type: functional; conditions: route oral
Cavia porcellus [7] = assay: Histamine induced lethality, at 60-min pretreatment time when 30 mg/kg compound was administered perorally in guinea pigs; type: functional; conditions: route oral
Cavia porcellus [8] = species on record: Cavia porcellus; assay: Effective dose that protects guinea pigs against histamine induced lethality at 6 hours pretreatment time; type: functional; in short: as §1
[9] = molecular target: Histamine H1 receptor (Cavia porcellus) (UniProt P31389); assay: Histamine induced lethality, at 60-min pretreatment time of 0.1 mg/kg p.o. in guinea pigs.; type: functional, organism-based; design: dose 0.1 mg/kg; conditions: at 0.1 mg/kg
Sequence of Histamine H1 receptor (Cavia porcellus) (P31389 whole entry): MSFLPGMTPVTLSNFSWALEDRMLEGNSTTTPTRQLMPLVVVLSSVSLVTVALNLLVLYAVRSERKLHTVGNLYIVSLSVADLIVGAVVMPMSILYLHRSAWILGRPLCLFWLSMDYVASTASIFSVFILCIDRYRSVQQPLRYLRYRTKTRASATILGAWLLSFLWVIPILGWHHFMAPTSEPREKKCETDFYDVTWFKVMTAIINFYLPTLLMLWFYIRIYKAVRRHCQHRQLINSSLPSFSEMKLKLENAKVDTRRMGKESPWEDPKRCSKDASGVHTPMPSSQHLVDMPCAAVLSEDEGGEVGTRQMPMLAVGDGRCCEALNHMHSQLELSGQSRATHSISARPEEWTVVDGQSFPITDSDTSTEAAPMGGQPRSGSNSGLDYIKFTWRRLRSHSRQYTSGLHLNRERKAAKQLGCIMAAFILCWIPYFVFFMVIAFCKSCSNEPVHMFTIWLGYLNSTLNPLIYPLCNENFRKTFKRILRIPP

Cavia porcellus [10] = assay: Histamine induced lethality, at 30-min pretreatment time when 30 mg/kg compound was administered intra peritoneally in guinea pigs; type: functional
[11] = molecular target: Histamine H1 receptor (Cavia porcellus) (UniProt P31389); assay: Histamine induced lethality, at 30-min pretreatment time of 3 mg/kg i.p. in guinea pigs.; type: functional, organism-based; design: dose 3 mg/kg; conditions: at 3 mg/kg

| Structure (SMILES) | survival at 3 mg/kg (Cavia porcellus [4]) [%] | survival at 0.3 mg/kg (Cavia porcellus [5]) [%] | survival at 1 mg/kg (Cavia porcellus [6]) [%] | further results |
| --- | --- | --- | --- | --- |
| CCOC(=O)N1CCC(=C2c3ccc(Cl)cc3CCc3cccnc32)CC1 [LORATADINE] | – | – | – | Dose (Felis catus [1]): 0.43 mg/kg; Dose (Felis catus [2]): 20 mg/kg |
| CN(C)CCC1(C)CN(C)C(=O)c2cccnc2O1 (stereo unspecified) | 67 | 67 | – | ED50 (Cavia porcellus [3]): 0.45 mg/kg |
| CN(C)CCC1CN=C(S)c2cccnc2O1 (stereo unspecified) | 100 | 0 | 33 | – |
| CN(CCC1CN(C)C(=S)c2cc(Br)cnc2O1)Cc1ccccc1 (stereo unspecified) | 100 | – | 0 | – |
| CN(C)CCC1CNC(=O)c2cccnc2O1 (stereo unspecified) | 67 | – | 0 | – |
| CN1CC(CCN)Oc2ncccc2C1=S (stereo unspecified) | – | – | – | survival at 30 mg/kg (Cavia porcellus [7]): 0% |
| CN(C)CCOC(c1ccccc1)c1ccccc1 [DIPHENHYDRAMINE] | 67 | – | 33 | ED50 (Cavia porcellus [8]): 38 mg/kg; Dose (Felis catus [1]): 0.75 mg/kg; ED50 (Cavia porcellus [3]): 2.8 mg/kg; Dose (Felis catus [2]): 0.6 mg/kg |
| CN1CC(CCN2CCCC2)Oc2ncc(Cl)cc2C1=S (stereo unspecified) | – | 100 | – | ED50 (Cavia porcellus [3]): 0.12 mg/kg; Survival [9]: 40% |
| CN1CC(CCCN)Oc2ncccc2C1=S (stereo unspecified) | – | – | – | survival at 30 mg/kg (Cavia porcellus [10]): 67% |
| CCN1CC(CCN(C)C)Oc2ncccc2C1=S (stereo unspecified) | 100 | – | 33 | – |
| O=C1c2ccccc2OC(CCN2CCOCC2)CN1Cc1ccccc1 (stereo unspecified) | – | – | – | survival at 30 mg/kg (Cavia porcellus [10]): 0% |
| CN(C)CCC1CN(C)C(=S)c2cc(C(F)(F)F)ccc2O1 (stereo unspecified) | 33 | – | – | survival at 30 mg/kg (Cavia porcellus [7]): 100% |
| CN(C)CCC1CN(C)C(=S)c2cc(-c3ccccc3)cnc2O1 (stereo unspecified) | 100 | 0 | 100 | – |
| CN1CC(CCN2CCC2)Oc2ncc(Br)cc2C1=S (stereo unspecified) | 100 | – | 60 | ED50 (Cavia porcellus [8]): 0.1 mg/kg; ED50 (Cavia porcellus [3]): 0.09 mg/kg; Survival [9]: 60% |
| CN(CCC1CN(C)C(=S)c2cccnc2O1)Cc1ccc(C(C)(C)C)cc1 (stereo unspecified) | 100 | 0 | 40 | – |
| CN(C)CCC1CN(C)C(=S)c2ccc(Cl)cc2O1 (stereo unspecified) | 100 | 0 | 0 | survival at 30 mg/kg (Cavia porcellus [7]): 100% |
| CN(C)CCCOc1ncccc1C(=S)N(C)C | – | – | – | survival at 30 mg/kg (Cavia porcellus [10]): 0% |
| CN1CC(CCN2CCC2)Oc2ccc(C(F)(F)F)cc2C1=S (stereo unspecified) | 33 | – | – | survival at 30 mg/kg (Cavia porcellus [7]): 100% |
| CN(C)CCCC1CN(C)C(=S)c2cccnc2O1 (stereo unspecified) | – | – | – | Survival [11]: 33%; survival at 30 mg/kg (Cavia porcellus [10]): 100% |

| Structure (SMILES) | survival at 3 mg/kg (Cavia porcellus [4]) [%] | survival at 0.3 mg/kg (Cavia porcellus [5]) [%] | survival at 1 mg/kg (Cavia porcellus [6]) [%] | further results |
| --- | --- | --- | --- | --- |
| CN(C)CCC1CN(C)C(=S)c2cc(N)ccc2O1 (stereo unspecified) | 100 | – | 0 | – |
| S=C1c2ccccc2OC(CCN2CCOCC2)CN1Cc1ccccc1 (stereo unspecified) | – | – | – | survival at 30 mg/kg (Cavia porcellus [10]): 0% |
| CN(C)CCC1(C)CN(C)C(=S)c2cccnc2O1 (stereo unspecified) | – | 67 | 100 | ED50 (Cavia porcellus [8]): 6 mg/kg; ED50 (Cavia porcellus [3]): 0.12 mg/kg; Survival [9]: 40% |
| CN(C)CCC1CN(C)C(=O)c2cccnc2O1 (stereo unspecified) | 100 | – | 20 | ED50 (Cavia porcellus [3]): 1.05 mg/kg |
| CN(C)CC1CN(C)C(=O)c2cccnc2O1 (stereo unspecified) | – | – | – | survival at 30 mg/kg (Cavia porcellus [10]): 0% |
| Cc1nc2c(cc1Cl)C(=S)N(C)CC(CCN(C)C)O2 (stereo unspecified) | – | 67 | – | Survival [9]: 67% |
| CN1CC(CCn2cccn2)Oc2ncccc2C1=S (stereo unspecified) | – | – | – | survival at 30 mg/kg (Cavia porcellus [10]): 33% |
| COc1ccc(CCN2CCC(Nc3nc4ccccc4n3Cc3ccc(F)cc3)CC2)cc1 [ASTEMIZOLE] | – | – | – | Dose (Felis catus [1]): 0.43 mg/kg; Dose (Felis catus [2]): 8 mg/kg |
| CN1CC(CCCN)Oc2ncccc2C1=O (stereo unspecified) | – | – | – | Survival [11]: 0%; survival at 30 mg/kg (Cavia porcellus [10]): 100% |
| COc1ccc2c(c1)C(=S)N(C)CC(CCN(C)C)O2 (stereo unspecified) | 0 | – | – | survival at 30 mg/kg (Cavia porcellus [7]): 100% |
| CN1CC(CCN2CCCC2)Oc2ncccc2C1=S (stereo unspecified) | 80 | – | – | survival at 30 mg/kg (Cavia porcellus [7]): 67% |
| CN(C)CCC1CN(C)C(=O)c2ccccc2O1 (stereo unspecified) | – | – | – | survival at 30 mg/kg (Cavia porcellus [10]): 62% |
| Cc1nc2c(cc1Cl)C(=S)N(C)CC(CCN1CCC1)O2 (stereo unspecified) | – | 67 | – | Survival [9]: 67% |
| CNCCC1CN(C)C(=S)c2cc(Cl)cnc2O1 (stereo unspecified) | 100 | 0 | – | – |
| CN(C)CCC1CN(C)C(=S)c2cc(F)ccc2O1 (stereo unspecified) | 100 | 0 | 20 | – |
| CN(C)CCC1CN(Cc2ccccc2)C(=S)c2cccnc2O1 (stereo unspecified) | 100 | – | 0 | – |
| CN(CCC1CN(C)C(=S)c2cc(Cl)cnc2O1)Cc1ccccc1 (stereo unspecified) | 100 | 60 | – | ED50 (Cavia porcellus [3]): 0.9 mg/kg |
| CN(C)CCC1CN(C)C(=O)c2cc(Cl)cnc2O1 (stereo unspecified) | – | 33 | 100 | ED50 (Cavia porcellus [8]): 28 mg/kg; ED50 (Cavia porcellus [3]): 0.3 mg/kg |
| CN(C)CCC1CN(C)C(=S)c2cc(Cl)ccc2O1 (stereo unspecified) | 100 | – | 33 | Dose (Felis catus [2]): 10 mg/kg |
